Test results from ChEMBL document CHEMBL3877292, “Synthesis and evaluation of novel hybrids β-carboline-4-thiazolidinones as potential antitumor and antiviral agents” (Eur J Med Chem, 2016).
pEC50: −log10 of the molar value.

What was measured:
[1] = Antiproliferative activity against human U251 cells after 48 hrs by SRB assay; assay type: functional; conditions: U-251, 48 h
Summary of the method: (§1)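 Cells grown in RPMI 1640 with 5% FBS, with penicillin/streptomycin in experimental cultures. Exposed in triplicate to 0.25, 2.5, 25 and 250 µg/mL in DMSO/RPMI for 48 h at 37 °C under 5% CO2. Plates were TCA-fixed before (T0) and after treatment, then stained with sulforhodamine B and read at 540 nm. GI50 was obtained by non-linear regression against untreated growth. Doxorubicin served as positive control.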

[2] = Antiproliferative activity against human MCF7 cells after 48 hrs by SRB assay; assay type: functional; conditions: MCF7, 48 h; summary of the method: as §1
[3] = Antiproliferative activity against human NCI/ADR-RES cells after 48 hrs by SRB assay; assay type: functional; summary of the method: as §1
[4] = Antiproliferative activity against human 786-0 cells after 48 hrs by SRB assay; assay type: functional; conditions: 786-0, 48 h; summary of the method: as §1
[5] = Antiproliferative activity against human NCI-H460 cells after 48 hrs by SRB assay; assay type: functional; conditions: NCI-H460, 48 h; summary of the method: as §1
[6] = Antiproliferative activity against human OVCAR3 cells after 48 hrs by SRB assay; assay type: functional; conditions: OVCAR-3, 48 h; summary of the method: as §1
[7] = Antiproliferative activity against human HT-29 cells after 48 hrs by SRB assay; assay type: functional; conditions: HT-29, 48 h; summary of the method: as §1
[8] = Antiproliferative activity against human UACC62 cells after 48 hrs by SRB assay; assay type: functional; conditions: UACC-62, 48 h; summary of the method: as §1
[9] = Antiproliferative activity against human PC3 cells after 48 hrs by SRB assay; assay type: functional; conditions: PC-3, 48 h; summary of the method: as §1
[10] = Cytotoxicity against African green monkey Vero cells after 48 hrs by SRB assay; assay type: toxicity, cell-based; conditions: chlorocebus sabaeus
Summary of the method: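 Vero (ATCC CCL81) cells grown in DMEM with 10% FBS and gentamicin at 37°C, 5% CO2. Cells exposed in triplicate to 1000, 500, 100, 10, 1 and 0.1 µg/mL, with untreated cells as control. Viability read by sulforhodamine B colorimetry. CC50 is the concentration giving 50% cytotoxicity.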

[11] = system: Human alphaherpesvirus 1; experiment: Antiviral activity against Herpes simplex type I KOS; assay type: functional; conditions: Human alphaherpesvirus 1, KOS
[12] = Selectivity index, ratio of CC50 for Herpes simplex type I KOS infected African green monkey Vero cells to EC50 for Herpes simplex virus type 1 KOS; assay type: toxicity, cell-based; conditions: Herpes simplex virus type 1 KOS infected Vero cells, read-out: Ratio CC50/EC50
Summary of the method: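 SI calculated as CC50/EC50. CC50 is the 50% cytotoxic concentration on Vero cells by sulforhodamine B, tested in triplicate from 0.1 to 1000 µg/mL. EC50 is the concentration protecting 50% of cells against HSV-1, with acyclovir as HSV-1 standard and drug-free cells as control.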

[13] = Cell cycle arrest in human 786-0 cells assessed as accumulation at sub-G1 phase at 1.25 uM after 24 hrs by propidium iodide staining-based flow cytometry (Rvb=3.7+/-0.9%); assay type: functional
Summary of the method: (§2)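 786-0 cells seeded at 3×10^4 cells/mL and grown 24 h, then serum-starved 24 h to synchronise. Treated in DMSO/RPMI for 24 h alongside DMSO vehicle and colchicine control. 1×10^5 cells in PBS were stained with propidium iodide for 20 min in the dark at room temperature, then analysed by flow cytometry. Results are mean ± standard error % cells from three experiments in triplicate; ANOVA/Tukey.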

[14] = Cell cycle arrest in human 786-0 cells assessed as accumulation at G1 phase at 1.25 uM after 24 hrs by propidium iodide staining-based flow cytometry (Rvb=47.1+/-1%); assay type: functional; summary of the method: as §2
[15] = Cell cycle arrest in human 786-0 cells assessed as accumulation at S phase at 1.25 uM after 24 hrs by propidium iodide staining-based flow cytometry (Rvb=12.6+/-0.7%); assay type: functional; summary of the method: as §2
[16] = Cell cycle arrest in human 786-0 cells assessed as accumulation at G2/M phase at 1.25 uM after 24 hrs by propidium iodide staining-based flow cytometry (Rvb=36.5+/-1.1%); assay type: functional; summary of the method: as §2

Row | Compound | GI50 [1] | GI50 [2] | GI50 [3] | GI50 [4] | GI50 [5] | GI50 [6] | GI50 [7] | GI50 [8] | GI50 [9] | CC50 at 48 h [10] | pEC50 [11] | selectivity ratio [12] | Activity [13] | Activity [14] | Activity [15] | Activity [16]
1 | O=C(NN1C(=O)CSC1c1ccccc1Cl)c1cc2c([nH]c3ccccc32)c(-c2ccccc2)n1 (stereo not given) | > 100 µM | > 100 µM | > 100 µM | > 100 µM | > 100 µM | > 100 µM | > 100 µM | > 100 µM | > 100 µM | – | – | – | – | – | – | –
2 | O=C(N/N=C1\SCC(=O)N1c1ccccc1)c1cc2c([nH]c3ccccc32)c(-c2ccccc2)n1 | 17.5 µM | 28 µM | 3.13 µM | 13.6 µM | 37.2 µM | 17.5 µM | > 100 µM | – | – | 1480 µM | 4.10 | 18.8 | – | – | – | –
3 | O=C1CS/C(=N\NC(=O)c2cc3c([nH]c4ccccc43)c(-c3ccccc3Cl)n2)N1 | – | 1.42 µM | > 100 µM | 6.1 µM | 3.85 µM | 0.01 µM | 10.8 µM | – | – | 766 µM | < 4.00 | – | – | – | – | –
4 | CCN1C(=O)CS/C1=N\NC(=O)c1cc2c([nH]c3ccccc32)c(-c2ccccc2Cl)n1 | 0.74 µM | 6.84 µM | 0.25 µM | – | 4.12 µM | 3.97 µM | 88.9 µM | – | – | 1400 µM | < 4.00 | – | – | – | – | –
5 | O=C1CS/C(=N\NC(=O)c2cc3c([nH]c4ccccc43)c(-c3ccccc3)n2)N1 | 15.8 µM | 11.4 µM | 28.1 µM | 16.3 µM | 18.2 µM | 9.88 µM | 19.5 µM | – | – | 2490 µM | 3.99 | 24.4 | – | – | – | –
6 | O=C1CS/C(=N\NC(=O)c2cc3c([nH]c4ccccc43)c(-c3ccccc3F)n2)N1 | 9.57 µM | 11.9 µM | 66.4 µM | 20.3 µM | 21.1 µM | 12.3 µM | 32.4 µM | – | – | 1070 µM | 4.71 | 54.9 | – | – | – | –
7 | O=C(NN1C(=O)CSC1c1ccccc1)c1cc2c([nH]c3ccccc32)c(-c2ccccc2)n1 (stereo not given) | 0.25 µM | 19.1 µM | 18.4 µM | > 100 µM | > 100 µM | 1.58 µM | > 100 µM | 80.4 µM | 7.23 µM | 506 µM | 5.67 | 235 | – | – | – | –
8 | O=C(NN1C(=O)CSC1c1cccs1)c1cc2c([nH]c3ccccc32)c(-c2ccccc2)n1 (stereo not given) | > 100 µM | > 100 µM | > 100 µM | > 100 µM | > 100 µM | > 100 µM | > 100 µM | > 100 µM | > 100 µM | – | – | – | – | – | – | –
9 | CCN1C(=O)CS/C1=N\NC(=O)c1cc2c([nH]c3ccccc32)c(-c2ccc(OC)cc2)n1 | 1.95 µM | 6.52 µM | 12.2 µM | – | 8.56 µM | 6.52 µM | 9.62 µM | – | – | 1730 µM | 4.58 | 65.2 | – | – | – | –
10 | CCN1C(=O)CS/C1=N\NC(=O)c1cc2c([nH]c3ccccc32)c(-c2ccccc2F)n1 | > 100 µM | > 100 µM | > 100 µM | > 100 µM | > 100 µM | > 100 µM | > 100 µM | – | – | 2980 µM | < 4.00 | – | – | – | – | –
11 | CCN1C(=O)CS/C1=N\NC(=O)c1cc2c([nH]c3ccccc32)c(-c2ccccc2)n1 | 0.46 µM | 17.2 µM | 8.89 µM | – | > 100 µM | > 100 µM | > 100 µM | – | – | – | – | – | – | – | – | –
12 | COc1ccc(-c2nc(C(=O)N/N=C3/NC(=O)CS3)cc3c2[nH]c2ccccc23)cc1 | – | 0.49 µM | > 100 µM | 9.98 µM | 7.15 µM | 1.12 µM | 16.5 µM | – | – | – | – | – | – | – | – | –
13 | O=C1CS/C(=N\NC(=O)c2cc3c([nH]c4ccccc43)c(-c3cccc([N+](=O)[O-])c3)n2)N1 | – | 40.1 µM | 0.62 µM | 16.1 µM | > 100 µM | > 100 µM | > 100 µM | – | – | – | – | – | – | – | – | –
14 | CCN1C(=O)CS/C1=N\NC(=O)c1cc2c([nH]c3ccccc32)c(-c2cccc([N+](=O)[O-])c2)n1 | > 100 µM | > 100 µM | 3.27 µM | > 100 µM | > 100 µM | > 100 µM | > 100 µM | – | – | 1790 µM | 4.06 | 20.7 | – | – | – | –
15 | O=C(NN1C(=O)CSC1c1ccccc1)c1cc2c([nH]c3ccccc32)c(-c2ccccc2F)n1 (stereo not given) | 84.1 µM | 63.1 µM | > 100 µM | > 100 µM | > 100 µM | 0.73 µM | > 100 µM | – | – | 637 µM | 4.52 | 21 | – | – | – | –
16 | CCN1C(=O)CS/C1=N\NC(=O)c1cc2c([nH]c3ccccc32)c(-c2ccc(N(C)C)cc2)n1 | 63.3 µM | 54.9 µM | 2.6 µM | 6.61 µM | 59 µM | 2.42 µM | 65.7 µM | – | – | 1650 µM | 5.17 | 243 | – | – | – | –
17 | O=C(NN1C(=O)CSC1c1ccccc1)c1cc2c([nH]c3ccccc32)c(-c2cccc([N+](=O)[O-])c2)n1 (stereo not given) | > 100 µM | > 100 µM | > 100 µM | > 100 µM | > 100 µM | 1.25 µM | > 100 µM | – | – | 1080 µM | 5.69 | 534 | – | – | – | –
18 | O=C(N/N=C1\SCC(=O)N1c1ccccc1)c1cc2c([nH]c3ccccc32)c(-c2cccc([N+](=O)[O-])c2)n1 | 1.59 µM | 2.36 µM | 0.19 µM | 1.53 µM | 3.91 µM | 0.83 µM | 2.28 µM | – | – | 1170 µM | 4.76 | 67.8 | – | – | – | –
19 | COc1cc2c(c(OC)c1OC)-c1ccc(OC)c(=O)cc1[C@@H](NC(C)=O)CC2 | – | – | – | – | – | – | – | – | – | – | – | – | 9% | 18.3% | 11% | 61.7%
20 | CN(C)c1ccc(-c2nc(C(=O)NN3C(=O)CSC3c3ccccc3)cc3c2[nH]c2ccccc23)cc1 (stereo not given) | 64.5 µM | > 100 µM | 64.5 µM | > 100 µM | > 100 µM | > 100 µM | > 100 µM | – | – | 467 µM | 6.10 | 592 | – | – | – | –
21 | CN(C)c1ccc(-c2nc(C(=O)N/N=C3\SCC(=O)N3c3ccccc3)cc3c2[nH]c2ccccc23)cc1 | 12.5 µM | 15 µM | 35.4 µM | 3.97 µM | 17.9 µM | > 100 µM | 38.1 µM | – | – | 817 µM | 4.30 | 16.4 | – | – | – | –
22 | O=C(N/N=C1\SCC(=O)N1c1ccccc1)c1cc2c([nH]c3ccccc32)c(-c2ccccc2F)n1 | > 100 µM | > 100 µM | > 100 µM | > 100 µM | > 100 µM | > 100 µM | > 100 µM | – | – | 339 µM | < 4.00 | – | – | – | – | –
